The results in this text go back to ChEMBL document CHEMBL1135657, “Novel dual inhibitors of AChE and MAO derived from hydroxy aminoindan and phenethylamine as potential treatment for Alzheimer's disease” (J Med Chem, 2002).

Data set [1] addresses T1, Butyrylcholinesterase (Equus caballus, UniProt Q9N1N9). Kind of data set: In vitro inhibitory concentration against Butyrylcholinesterase of horse serum; value ranges from 0.20-0.36. The method in brief: (§1)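 Ellman assay followed, with 200 µM butyrylthiocholine as substrate. Runs were in triplicate with four-point dose-response curves. IC50 and fiducial limits came from log concentration versus % inhibition.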

Data set [2] has as its target T2, Acetylcholinesterase (Homo sapiens, UniProt P22303). The data set can be described thus: In vitro inhibitory concentration against purified Acetylcholinesterase of human erythrocytes; value ranges from 0.32-0.98.
Data set [3] deals with T1, Butyrylcholinesterase. Kind of data set: In vitro inhibitory concentration against Butyrylcholinesterase of horse serum; value ranges from 1.00-1.20. The method in brief:
as §1

In data set [4] the target is T3, Amine oxidase [flavin-containing] A (Rattus norvegicus, UniProt P21396).
T3 sequence (P21396 whole entry): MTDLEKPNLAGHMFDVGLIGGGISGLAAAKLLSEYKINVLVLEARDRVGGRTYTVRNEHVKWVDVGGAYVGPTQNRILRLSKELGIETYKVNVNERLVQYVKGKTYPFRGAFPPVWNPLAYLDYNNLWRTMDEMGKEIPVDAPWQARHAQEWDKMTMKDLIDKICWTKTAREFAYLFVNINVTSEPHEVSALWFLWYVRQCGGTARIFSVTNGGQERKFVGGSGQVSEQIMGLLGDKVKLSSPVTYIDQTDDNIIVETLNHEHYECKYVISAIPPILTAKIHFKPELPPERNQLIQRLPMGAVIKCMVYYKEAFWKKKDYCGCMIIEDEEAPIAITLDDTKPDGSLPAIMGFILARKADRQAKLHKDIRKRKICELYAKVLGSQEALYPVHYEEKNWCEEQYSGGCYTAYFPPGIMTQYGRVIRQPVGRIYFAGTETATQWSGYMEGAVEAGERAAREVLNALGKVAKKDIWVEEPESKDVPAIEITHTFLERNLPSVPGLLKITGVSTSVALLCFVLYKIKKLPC
The data set can be described thus: In vitro inhibitory concentration against Monoamine oxidase A of rat brain homogenates; value ranges from 6.3-7.7. In kind it is tissue-based.

In data set [5] the target is T4, Amine oxidase [flavin-containing] B (Rattus norvegicus, UniProt P19643).
T4 sequence (P19643 whole entry): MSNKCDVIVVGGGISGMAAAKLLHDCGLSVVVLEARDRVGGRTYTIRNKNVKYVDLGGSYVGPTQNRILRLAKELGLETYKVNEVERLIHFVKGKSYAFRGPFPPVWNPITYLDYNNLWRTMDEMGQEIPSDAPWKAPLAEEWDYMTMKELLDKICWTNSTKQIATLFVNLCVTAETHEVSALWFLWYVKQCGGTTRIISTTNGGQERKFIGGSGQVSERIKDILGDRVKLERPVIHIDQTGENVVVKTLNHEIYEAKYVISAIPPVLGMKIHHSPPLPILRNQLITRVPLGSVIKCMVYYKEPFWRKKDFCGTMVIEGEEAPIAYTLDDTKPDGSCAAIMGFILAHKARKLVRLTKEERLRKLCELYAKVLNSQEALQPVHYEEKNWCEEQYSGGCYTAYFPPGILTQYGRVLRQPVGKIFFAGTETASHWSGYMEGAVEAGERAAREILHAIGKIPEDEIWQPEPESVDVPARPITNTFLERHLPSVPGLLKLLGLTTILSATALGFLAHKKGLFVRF
Kind of data set: In vitro inhibitory concentration against Monoamine oxidase B of rat brain homogenates; value ranges from 4.8-6.9. The format is tissue-based.

For data set [6], the target named is T2, Acetylcholinesterase.
The target of data set [7] is T1, Butyrylcholinesterase. The data set can be described thus: In vitro inhibitory concentration against Butyrylcholinesterase of horse serum; value ranges from 1.6-2.4. The method in brief:
as §1

For data set [8], the target named is T4, Amine oxidase [flavin-containing] B. Kind of data set: In vitro inhibitory concentration against Monoamine oxidase B of rat brain homogenates; value ranges from 0.19-0.44. The format is tissue-based. In short, it runs like this: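 Rat brain homogenate (in 0.3 M sucrose) as enzyme source; compounds diluted 10⁻²M to 10⁻⁹M in 0.05 M phosphate buffer with 0.15 μM clorgyline; preincubated 60 min at 37 °C, then 10 μM ¹⁴C-phenylethylamine added for 20 min more; stopped with citric acid; metabolites extracted into toluene/ethyl acetate, scintillation counted; activity as % of control, tranylcypromine blank.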

The target of data set [9] is T2, Acetylcholinesterase. Kind of data set: In vitro inhibitory concentration against purified Acetylcholinesterase of human erythrocytes; value ranges from 0.44-0.49.
For data set [10], the target named is T2, Acetylcholinesterase. The data set can be described thus: In vitro inhibitory concentration against purified Acetylcholinesterase of human erythrocytes; value ranges from 31.2-202.
In data set [11] the target is T1, Butyrylcholinesterase. Kind of data set: In vitro inhibitory concentration against Butyrylcholinesterase of horse serum; value ranges from 1.19-6.10. In short, it runs like this:
as §1

Data set [12] concerns the target T2, Acetylcholinesterase. The data set can be described thus: In vitro inhibitory concentration against purified Acetylcholinesterase of human erythrocytes; value ranges from 252-806.
The target of data set [13] is T1, Butyrylcholinesterase. Kind of data set: In vitro inhibitory concentration against Butyrylcholinesterase of horse serum; value ranges from 10.7-43.7. In short, it runs like this:
as §1

Data set [14] concerns the target T2, Acetylcholinesterase. The source holds these as a separate data set.
In data set [15] the target is T1, Butyrylcholinesterase. Kind of data set: In vitro inhibitory concentration against Butyrylcholinesterase of horse serum; value ranges from 29.6-110. The method in brief:
as §1

In data set [16] the target is T2, Acetylcholinesterase. The data set can be described thus: In vitro inhibitory concentration against purified Acetylcholinesterase of human erythrocytes; value ranges from 0.54-0.56.
The target of data set [17] is T1, Butyrylcholinesterase.
Data set [18] has as its target T2, Acetylcholinesterase. Kind of data set: In vitro inhibitory concentration against purified Acetylcholinesterase of human erythrocytes; value ranges from 0.012-0.014.
For data set [19], the target named is T4, Amine oxidase [flavin-containing] B. Kind of data set: In vitro inhibitory concentration against Monoamine oxidase B of rat brain homogenates. In kind it is tissue-based.
Data set [20] has as its target T3, Amine oxidase [flavin-containing] A. The data set can be described thus: In vitro inhibitory concentration against Monoamine oxidase A of rat brain homogenates; value ranges from 5.6-19.6. In kind it is tissue-based.
Data set [21] addresses T4, Amine oxidase [flavin-containing] B. The data set can be described thus: In vitro inhibitory concentration against Monoamine oxidase B of rat brain homogenates; value ranges from 80.-92.
Data set [22] has as its target T3, Amine oxidase [flavin-containing] A. Kind of data set: In vitro inhibitory concentration against Monoamine oxidase A of rat brain homogenates; value ranges from 0.22-0.29. In kind it is tissue-based.
Data set [23] has as its target T2, Acetylcholinesterase. The source holds these as a separate data set.
Data set [24] concerns the target T1, Butyrylcholinesterase. Kind of data set: In vitro inhibitory concentration against Butyrylcholinesterase of horse serum; value ranges from 0.34-1.03. The method in brief:
as §1

Data set [25] concerns the target T3, Amine oxidase [flavin-containing] A. Kind of data set: In vitro inhibitory concentration against Monoamine oxidase A of rat brain homogenates; value ranges from 30-230. The format is tissue-based.
Data set [26] is described as follows: Bimolecular rate constant for carbamoylation of ACHE. In kind it is ADME. In short, it runs like this:
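Human erythrocyte AChE preincubated with inhibitor at 37 °C in 0.1 M phosphate buffer, pH 7.4, under Ellman conditions with 200 µM […]. Pseudo-first-order rate constants (k_obs) for progressive inhibition were obtained at 4-5 inhibitor concentrations. The apparent bimolecular carbamylation constant k_i was calculated from these.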

The nature of data set [27]: Pseudo-first order rate constant for carbamoylation of ACHE at 100 (uM) concentration. The format is ADME. The method in brief: (§2)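 Human erythrocyte AChE, same Ellman conditions: 200 µM […], 60 min preincubation at 37 °C, 0.1 M phosphate pH 7.4. Progressive inhibition followed at 4-5 inhibitor concentrations. Pseudo-first-order k_obs (min⁻¹) derived per concentration; apparent bimolecular carbamylation constant k_i calculated from these.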

Data set [28] is described as follows: Pseudo-first order rate constant for carbamoylation of ACHE at 300 (uM) concentration. In kind it is ADME. In short, it runs like this: as §2
Data set [29] in a line: Pseudo-first order rate constant for carbamoylation of ACHE at 400 (uM) concentration. The format is ADME. The method in brief:
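Pseudo-first-order rate constants kobs measured at 4-5 inhibitor concentrations following Bar-On et al. Apparent bimolecular carbamylation constant ki calculated from these.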

Data set [30] is described as follows: Pseudo-first order rate constant for carbamoylation of ACHE at 50 (uM) concentration. The format is ADME. In short, it runs like this:
as §2

Data set [31] concerns the target T2, Acetylcholinesterase. Kind of data set: In vitro inhibitory concentration against purified Acetylcholinesterase of human erythrocytes; value ranges from 42.5-45.9.
The target in data set [32] is T4, Amine oxidase [flavin-containing] B. Kind of data set: In vitro inhibitory concentration against Monoamine oxidase B of rat brain homogenates; value ranges from 18-59. In kind it is tissue-based.
Data set [33] has as its target T3, Amine oxidase [flavin-containing] A. The data set can be described thus: In vitro inhibitory concentration against Monoamine oxidase A of rat brain homogenates; value ranges from 315-465. The format is tissue-based.

T2 sequence (P22303 whole entry): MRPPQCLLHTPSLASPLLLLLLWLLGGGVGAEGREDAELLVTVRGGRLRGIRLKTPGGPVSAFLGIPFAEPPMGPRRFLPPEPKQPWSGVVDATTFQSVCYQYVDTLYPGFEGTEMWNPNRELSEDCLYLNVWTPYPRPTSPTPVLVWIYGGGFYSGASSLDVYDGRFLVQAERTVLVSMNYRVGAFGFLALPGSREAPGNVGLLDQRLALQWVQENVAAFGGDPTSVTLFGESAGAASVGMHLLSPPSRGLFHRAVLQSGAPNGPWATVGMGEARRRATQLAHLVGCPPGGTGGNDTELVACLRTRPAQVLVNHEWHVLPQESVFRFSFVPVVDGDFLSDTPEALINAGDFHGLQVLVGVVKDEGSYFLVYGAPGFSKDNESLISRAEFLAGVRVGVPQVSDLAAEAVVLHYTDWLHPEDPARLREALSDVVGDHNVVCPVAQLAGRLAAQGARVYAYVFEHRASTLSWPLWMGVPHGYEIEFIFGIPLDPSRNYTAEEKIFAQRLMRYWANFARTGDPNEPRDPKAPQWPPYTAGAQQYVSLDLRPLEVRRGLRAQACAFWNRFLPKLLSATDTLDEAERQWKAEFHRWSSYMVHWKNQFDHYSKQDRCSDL
T1 sequence (Q9N1N9 whole entry): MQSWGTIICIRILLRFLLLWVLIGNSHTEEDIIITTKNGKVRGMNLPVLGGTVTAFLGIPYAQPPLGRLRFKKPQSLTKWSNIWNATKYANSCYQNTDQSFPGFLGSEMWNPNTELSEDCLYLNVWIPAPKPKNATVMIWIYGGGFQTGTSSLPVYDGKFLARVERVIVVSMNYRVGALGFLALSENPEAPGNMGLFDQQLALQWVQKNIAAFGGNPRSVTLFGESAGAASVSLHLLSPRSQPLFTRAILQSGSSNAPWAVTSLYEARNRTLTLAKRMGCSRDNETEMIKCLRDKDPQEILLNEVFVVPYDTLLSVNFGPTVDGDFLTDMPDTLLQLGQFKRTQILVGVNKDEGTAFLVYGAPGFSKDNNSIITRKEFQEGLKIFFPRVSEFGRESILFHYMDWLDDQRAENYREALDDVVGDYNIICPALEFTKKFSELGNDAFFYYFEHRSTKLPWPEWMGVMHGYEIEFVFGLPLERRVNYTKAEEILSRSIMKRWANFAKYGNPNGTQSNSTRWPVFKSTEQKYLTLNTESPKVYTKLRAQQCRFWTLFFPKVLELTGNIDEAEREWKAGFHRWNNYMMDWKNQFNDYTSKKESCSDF

Molecule `C#CC(C)NCCc1cccc(OC(=O)N(C)CC)c1` (stereo not drawn) returned an IC50 in data set [1] of 240 nM.

With `C#CCNC(C)Cc1cccc(OC(=O)N(C)C)c1` (stereo not drawn), the IC50 in data set [2] turned out to be 540 nM; in [3], 1090 nM; in data set [4] it was 6.9 µM; in data set [5], 5.7 µM.

Turning to `C#CCNCCc1cccc(OC(=O)N(C)CCC)c1`, the IC50 in [6] came out at 15.4 µM; in [7], 1900 nM; in [8], 290 nM.

`CN(C)C(=O)Oc1cccc2c1C(N)CC2` (stereo not drawn): the IC50 in [9] amounted to 460 nM.

Turning to `C#CCNC1CCc2ccc(OC(=O)N(CC)CCCC)cc21` (stereo not drawn), the IC50 in data set [10] came to 72.4 µM; in [11] it was 3.03 µM.

With `C#CCN(C)C1CCc2cccc(OC(=O)N(C)CC)c21` (stereo not drawn), the IC50 is 439 µM in [12] and 20 µM in [13].

For `C#CCNC1CCc2ccc(OC(=O)N(C)CCCC)cc21` (stereo not drawn), the figures for the IC50 in data set [14] and in data set [15] were 11.3 µM and 53.7 µM, respectively.

Turning to `C#CCNC1CCc2ccc(OC(=O)N(C)c3ccccc3)cc21` (stereo not drawn), the 50% inhibitory concentration (IC50) was determined as 550 nM in data set [16] and 16.6 µM in [17].

Regarding `CN(C)C(=O)Oc1cccc2c1CCC2N(C)C` (stereo not drawn), the figures for the IC50 in data set [18], in data set [19] and in data set [20] were 13 nM, over 1 mM and 10 µM, respectively.

On to `C#CCNC1CCc2c(OC(=O)N(C)C)cccc21` (stereo not drawn), for which the figures for the IC50 in data set [21], in data set [22] and in data set [23] were 86 µM, 260 nM and 53 nM, respectively.

With `CN(C)C(=O)Oc1ccc2c(c1)C(N)CC2` (stereo not drawn), the IC50 in data set [24] amounted to 630 nM; in data set [25], 80 µM.

Turning to `C#CCNC1CCc2c(Cl)cc(OC(=O)N(C)CCC)cc21.Cl` (stereo not drawn), the “Bimolecular carbamoylation rate constant (ki)” value in [26] turned out to be 59 M⁻¹ min⁻¹. For the same molecule, the K obs in [27] worked out at 22 min⁻¹; in [28] it was 34 min⁻¹; in data set [29], 38 min⁻¹; in [30], 17 min⁻¹. The IC50 in data set [31] amounted to 43.9 µM; in data set [32], 32 µM; in [33], 375 µM.

What is called IC50 is the point on the concentration scale where inhibition reaches its midpoint.
